We go through one compound from ChEMBL document CHEMBL1157608, “The discovery of 4-{1-[({2,5-dimethyl-4-[4-(trifluoromethyl)benzyl]-3-thienyl}carbonyl)amino]cyclopropyl}benzoic acid (MK-2894), a potent and selective prostaglandin E2 subtype 4 receptor antagonist” (J Med Chem, 2010).

Molecules are shown by their SMILES. pKi: −log10 of the molar value.

The target of series [1] is Prostaglandin E2 receptor EP2 subtype (Rattus norvegicus, UniProt Q62928). Briefly: Displacement of [3H]PGE2 from rat EP2 receptor expressed in HEK293-EBNA cells by scintillation counting. The class given is cell-based. In short, it runs like this:
(§1)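 Radioligand binding on membranes from HEK 293(EBNA) clonal lines overexpressing each prostanoid receptor, using the respective 3H-prostaglandin or thromboxane ligand; EP4 binding also run with 10% human serum; Ki as means of at least three experiments (rEP2, rEP3 n = 1).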
For orientation: In a radioligand displacement assay an active substance lowers the binding of a labelled ligand.

For another series, the target named is T1, Thromboxane A2 receptor (Homo sapiens, UniProt P21731).
T1 sequence (P21731 whole entry): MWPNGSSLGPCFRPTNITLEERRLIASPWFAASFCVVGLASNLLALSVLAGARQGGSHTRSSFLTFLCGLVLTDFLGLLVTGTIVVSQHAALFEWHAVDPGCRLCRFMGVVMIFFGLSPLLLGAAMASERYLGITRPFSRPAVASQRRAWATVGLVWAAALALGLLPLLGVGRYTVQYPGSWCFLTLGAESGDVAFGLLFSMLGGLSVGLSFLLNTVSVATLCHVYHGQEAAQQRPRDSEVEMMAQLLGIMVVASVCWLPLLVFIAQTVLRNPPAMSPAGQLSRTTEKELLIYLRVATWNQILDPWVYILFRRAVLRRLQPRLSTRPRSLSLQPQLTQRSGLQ
Briefly: Displacement of [3H]SQ29548 from human TP receptor expressed in HEK293-EBNA cells by scintillation counting. Format: cell-based. Put shortly: as §1

A short description of series [2]: Oral bioavailability in Beagle dog at 5 mg/kg. Format: ADME, organism-based, Canis lupus familiaris. Particulars: in vivo. Put shortly:
(§2)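 Overnight-fasted animals dosed po in 0.5% methocel or iv in 60% PEG 200; plasma from serial blood samples stored at -10 °C, protein-precipitated with equal volume acetonitrile/0.1% formic acid, analysed by LC/MS/MS with internal standard against spiked blank-plasma standards; Cmax from po data, half-life from iv data.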

A short description of series [3]: Cmax in C57BL/6 mouse at 20 mg/kg, po. The class given is ADME, organism-based. Also noted: dose 20 mg/kg, route oral. The settings on record: in vivo. Put shortly: as §2

Chain of Prostaglandin E2 receptor EP2 subtype (Q62928 whole entry): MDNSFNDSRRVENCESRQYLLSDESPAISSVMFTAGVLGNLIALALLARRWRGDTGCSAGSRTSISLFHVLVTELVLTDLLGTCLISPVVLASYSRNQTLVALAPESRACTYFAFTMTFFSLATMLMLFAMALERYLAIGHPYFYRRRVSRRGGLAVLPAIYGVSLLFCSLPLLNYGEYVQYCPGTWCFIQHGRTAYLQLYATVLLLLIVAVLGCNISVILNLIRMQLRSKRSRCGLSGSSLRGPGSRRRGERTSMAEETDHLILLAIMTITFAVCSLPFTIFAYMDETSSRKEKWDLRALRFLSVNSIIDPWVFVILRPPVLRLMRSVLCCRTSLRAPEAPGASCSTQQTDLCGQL

A word on the pKi: it is −log10 of the Ki, conventionally taken in molar units. A higher pKi goes with a small Ki. The term bioavailability denotes dose-corrected exposure relative to a reference, in per cent. One may read the Cmax as the highest concentration seen after dosing. Consider `Cc1sc(C)c(C(=O)NC2(c3ccc(C(=O)O)cc3)CC2)c1Cc1ccc(C(F)(F)F)cc1`, for which the figures for the pKi (in series [1]; at Thromboxane A2 receptor) were 5.14 and less than 5.17, respectively. Further, the bioavailability in series [2] came out at 32%. Also, in series [3], the highest level (Cmax) was 1400 nM.
